Experimental data: ChEMBL document CHEMBL1137588, “An evaluation of 3,4-methylenedioxy phenyl replacements in the aminopiperidine chromone class of MCHr1 antagonists” (Bioorg Med Chem Lett, 2007)

How the values were obtained:
[1] = target: Melanin-concentrating hormone receptor (Homo sapiens, UniProt Q969V1+Q99705); assay: Inhibition of MCH-mediated calcium release in IMR-32 cells; type: functional, cell-based
[2] = target: Melanin-concentrating hormone receptor 1 (Homo sapiens, UniProt Q99705); assay: Displacement of 125I-MCH from MCH-R1 expressed in IMR-32 cells; type: cell-based
Melanin-concentrating hormone receptor 1, sequence (Q99705 whole entry): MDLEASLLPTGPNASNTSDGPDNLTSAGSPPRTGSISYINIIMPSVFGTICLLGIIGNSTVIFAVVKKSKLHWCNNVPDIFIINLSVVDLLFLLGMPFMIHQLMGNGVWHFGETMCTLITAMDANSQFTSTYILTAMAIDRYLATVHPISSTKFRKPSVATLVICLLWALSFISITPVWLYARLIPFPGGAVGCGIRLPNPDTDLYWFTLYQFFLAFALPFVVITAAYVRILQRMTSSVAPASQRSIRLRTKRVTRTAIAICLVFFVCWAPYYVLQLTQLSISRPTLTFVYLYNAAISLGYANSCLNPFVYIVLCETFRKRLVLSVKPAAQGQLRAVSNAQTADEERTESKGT

[3] = target: Adrenergic receptor alpha-1 (Homo sapiens) (UniProt P35348+P25100+P35368); assay: Inhibition of adrenergic alpha 1 receptor at 10uM; type: protein assay
[4] = Inhibition of sodium channel at 10uM
[5] = target: Sodium-dependent dopamine transporter (Homo sapiens) (UniProt Q01959); assay: Inhibition of human dopamine transporter at 10uM
[6] = target: D(1A) dopamine receptor (Homo sapiens) (UniProt P21728); assay: Inhibition of human dopamine D1 receptor at 10uM
D(1A) dopamine receptor (Homo sapiens), sequence (P21728 whole entry): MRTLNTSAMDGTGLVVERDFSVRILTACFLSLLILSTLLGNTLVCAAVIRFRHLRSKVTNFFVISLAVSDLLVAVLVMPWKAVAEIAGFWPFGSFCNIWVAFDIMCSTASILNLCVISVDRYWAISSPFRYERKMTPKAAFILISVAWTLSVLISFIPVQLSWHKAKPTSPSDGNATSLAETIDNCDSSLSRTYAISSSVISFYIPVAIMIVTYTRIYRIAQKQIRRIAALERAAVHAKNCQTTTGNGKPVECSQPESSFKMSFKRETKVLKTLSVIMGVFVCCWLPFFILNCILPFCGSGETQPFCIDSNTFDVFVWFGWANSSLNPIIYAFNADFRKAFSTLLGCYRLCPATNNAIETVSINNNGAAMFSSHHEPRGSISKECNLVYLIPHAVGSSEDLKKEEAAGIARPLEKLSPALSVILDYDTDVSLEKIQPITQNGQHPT

[7] = target: 5-hydroxytryptamine receptor 1B (Homo sapiens) (UniProt P28222); assay: Inhibition of serotonin 5HT1B receptor at 10uM
5-hydroxytryptamine receptor 1B (Homo sapiens), sequence (P28222 whole entry): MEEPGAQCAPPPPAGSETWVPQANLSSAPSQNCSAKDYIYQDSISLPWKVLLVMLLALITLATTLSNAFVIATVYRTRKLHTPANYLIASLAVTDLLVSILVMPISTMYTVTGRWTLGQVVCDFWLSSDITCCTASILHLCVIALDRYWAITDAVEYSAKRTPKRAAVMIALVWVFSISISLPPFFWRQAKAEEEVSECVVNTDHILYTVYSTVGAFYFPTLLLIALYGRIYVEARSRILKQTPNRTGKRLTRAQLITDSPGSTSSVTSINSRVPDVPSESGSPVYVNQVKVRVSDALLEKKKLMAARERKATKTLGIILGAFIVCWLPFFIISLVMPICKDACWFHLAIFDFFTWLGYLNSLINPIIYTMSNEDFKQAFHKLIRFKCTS

[8] = target: Sodium-dependent noradrenaline transporter (Homo sapiens) (UniProt P23975); assay: Inhibition of human norepinephrine transporter receptor at 10uM
Sodium-dependent noradrenaline transporter (Homo sapiens), sequence (P23975 whole entry): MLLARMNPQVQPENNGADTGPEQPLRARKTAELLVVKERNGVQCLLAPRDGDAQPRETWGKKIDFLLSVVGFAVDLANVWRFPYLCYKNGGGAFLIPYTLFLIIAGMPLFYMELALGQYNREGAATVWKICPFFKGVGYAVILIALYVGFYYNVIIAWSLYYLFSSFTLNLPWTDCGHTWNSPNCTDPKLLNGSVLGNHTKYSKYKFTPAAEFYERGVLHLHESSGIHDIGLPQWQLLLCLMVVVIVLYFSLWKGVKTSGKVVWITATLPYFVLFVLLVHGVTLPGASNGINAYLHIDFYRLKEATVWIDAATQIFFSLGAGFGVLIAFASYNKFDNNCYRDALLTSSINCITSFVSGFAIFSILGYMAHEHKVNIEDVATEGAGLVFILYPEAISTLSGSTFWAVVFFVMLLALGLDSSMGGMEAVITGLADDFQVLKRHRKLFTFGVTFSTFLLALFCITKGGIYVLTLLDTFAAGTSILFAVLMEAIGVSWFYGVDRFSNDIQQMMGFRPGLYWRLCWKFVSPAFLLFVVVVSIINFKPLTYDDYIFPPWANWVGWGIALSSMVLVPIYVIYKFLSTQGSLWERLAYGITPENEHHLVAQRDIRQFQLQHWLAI

[9] = target: Adenosine receptor A1 (Homo sapiens) (UniProt P30542); assay: Inhibition of human adenosine A1 receptor at 10uM
Adenosine receptor A1 (Homo sapiens), sequence (P30542 whole entry): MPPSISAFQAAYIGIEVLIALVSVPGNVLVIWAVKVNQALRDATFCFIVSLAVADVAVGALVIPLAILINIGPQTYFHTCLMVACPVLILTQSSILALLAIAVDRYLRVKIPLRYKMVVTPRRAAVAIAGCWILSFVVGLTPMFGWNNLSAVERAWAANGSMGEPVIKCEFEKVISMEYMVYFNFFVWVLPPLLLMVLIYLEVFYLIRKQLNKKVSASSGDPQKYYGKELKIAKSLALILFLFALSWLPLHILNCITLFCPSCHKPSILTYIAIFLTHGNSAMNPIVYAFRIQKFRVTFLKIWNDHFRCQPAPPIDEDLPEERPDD

[10] = target: Beta-2 adrenergic receptor (Homo sapiens) (UniProt P07550); assay: Inhibition of adrenergic beta 2 receptor at 10uM
Beta-2 adrenergic receptor (Homo sapiens), sequence (P07550 whole entry, looked up): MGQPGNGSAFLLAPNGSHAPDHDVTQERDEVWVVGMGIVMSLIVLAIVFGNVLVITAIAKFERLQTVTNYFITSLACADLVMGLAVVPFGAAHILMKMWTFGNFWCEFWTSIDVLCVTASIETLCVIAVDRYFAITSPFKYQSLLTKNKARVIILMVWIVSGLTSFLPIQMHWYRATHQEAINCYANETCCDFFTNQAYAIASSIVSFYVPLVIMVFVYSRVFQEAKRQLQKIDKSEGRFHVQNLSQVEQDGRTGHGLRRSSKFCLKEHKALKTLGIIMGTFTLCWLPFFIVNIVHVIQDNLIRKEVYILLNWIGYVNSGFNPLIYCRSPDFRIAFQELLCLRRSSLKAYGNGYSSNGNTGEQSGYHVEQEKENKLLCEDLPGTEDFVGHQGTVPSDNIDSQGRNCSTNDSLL

[11] = target: Histamine H2 receptor (Homo sapiens) (UniProt P25021); assay: Inhibition of histamine H2 receptor at 10uM
Histamine H2 receptor (Homo sapiens), sequence (P25021 whole entry): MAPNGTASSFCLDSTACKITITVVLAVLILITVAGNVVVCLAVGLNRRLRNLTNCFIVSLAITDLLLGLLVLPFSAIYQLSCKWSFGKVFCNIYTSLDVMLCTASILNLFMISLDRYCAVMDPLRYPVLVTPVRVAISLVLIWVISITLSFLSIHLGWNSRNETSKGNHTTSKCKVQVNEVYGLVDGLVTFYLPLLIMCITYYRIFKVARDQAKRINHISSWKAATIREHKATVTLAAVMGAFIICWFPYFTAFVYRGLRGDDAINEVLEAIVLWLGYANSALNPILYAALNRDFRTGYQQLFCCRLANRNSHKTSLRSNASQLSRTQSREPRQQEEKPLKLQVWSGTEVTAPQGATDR

[12] = target: 5-hydroxytryptamine receptor 2A (Homo sapiens) (UniProt P28223); assay: Inhibition of human serotonin 5HT2A receptor at 10uM
5-hydroxytryptamine receptor 2A (Homo sapiens), sequence (P28223 whole entry): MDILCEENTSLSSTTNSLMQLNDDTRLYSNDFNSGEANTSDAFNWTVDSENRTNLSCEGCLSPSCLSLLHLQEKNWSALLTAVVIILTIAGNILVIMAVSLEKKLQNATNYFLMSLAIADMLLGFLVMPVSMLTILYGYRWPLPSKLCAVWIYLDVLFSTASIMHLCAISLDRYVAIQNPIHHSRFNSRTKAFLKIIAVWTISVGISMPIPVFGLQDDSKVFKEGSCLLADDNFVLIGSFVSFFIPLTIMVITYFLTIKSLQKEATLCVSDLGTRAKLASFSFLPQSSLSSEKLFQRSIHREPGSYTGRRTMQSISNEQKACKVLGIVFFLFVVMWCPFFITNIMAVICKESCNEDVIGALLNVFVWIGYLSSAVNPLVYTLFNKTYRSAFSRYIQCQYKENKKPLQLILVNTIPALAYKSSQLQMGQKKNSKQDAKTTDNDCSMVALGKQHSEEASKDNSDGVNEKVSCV

[13] = target: 5-hydroxytryptamine receptor 1A (Homo sapiens) (UniProt P08908); assay: Inhibition of human serotonin 5HT1A receptor at 10uM
5-hydroxytryptamine receptor 1A (Homo sapiens), sequence (P08908 whole entry): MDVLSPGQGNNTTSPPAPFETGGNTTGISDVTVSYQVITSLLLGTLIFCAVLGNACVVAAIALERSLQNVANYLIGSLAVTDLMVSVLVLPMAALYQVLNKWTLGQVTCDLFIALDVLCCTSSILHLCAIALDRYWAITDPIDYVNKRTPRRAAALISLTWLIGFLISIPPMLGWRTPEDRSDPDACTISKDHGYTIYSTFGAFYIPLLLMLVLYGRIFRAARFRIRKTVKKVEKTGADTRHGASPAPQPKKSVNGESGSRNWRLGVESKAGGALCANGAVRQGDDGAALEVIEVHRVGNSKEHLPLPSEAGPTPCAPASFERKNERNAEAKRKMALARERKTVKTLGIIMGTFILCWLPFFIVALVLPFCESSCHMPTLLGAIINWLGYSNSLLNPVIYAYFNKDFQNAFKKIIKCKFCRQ

[14] = target: Muscarinic acetylcholine receptor M1 (Homo sapiens) (UniProt P11229); assay: Inhibition of human muscarinic M1 receptor at 10uM
Muscarinic acetylcholine receptor M1 (Homo sapiens), sequence (P11229 whole entry): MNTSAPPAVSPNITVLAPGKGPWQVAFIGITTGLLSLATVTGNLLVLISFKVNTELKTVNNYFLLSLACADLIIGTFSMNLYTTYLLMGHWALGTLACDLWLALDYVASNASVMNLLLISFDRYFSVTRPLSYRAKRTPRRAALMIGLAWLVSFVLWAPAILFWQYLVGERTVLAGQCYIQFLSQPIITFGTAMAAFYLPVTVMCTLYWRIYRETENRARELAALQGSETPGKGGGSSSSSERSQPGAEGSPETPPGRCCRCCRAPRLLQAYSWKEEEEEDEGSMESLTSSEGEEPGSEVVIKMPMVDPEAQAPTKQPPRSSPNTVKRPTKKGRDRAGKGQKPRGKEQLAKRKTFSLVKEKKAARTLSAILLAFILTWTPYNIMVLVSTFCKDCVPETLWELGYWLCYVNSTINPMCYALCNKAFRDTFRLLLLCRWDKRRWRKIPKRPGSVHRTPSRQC

[15] = target: Muscarinic acetylcholine receptor M2 (Homo sapiens) (UniProt P08172); assay: Inhibition of human muscarinic M2 receptor at 10uM
[16] = target: Kappa-type opioid receptor (Homo sapiens) (UniProt P41145); assay: Inhibition of human kappa opioid receptor at 10uM
Kappa-type opioid receptor (Homo sapiens), sequence (P41145 whole entry): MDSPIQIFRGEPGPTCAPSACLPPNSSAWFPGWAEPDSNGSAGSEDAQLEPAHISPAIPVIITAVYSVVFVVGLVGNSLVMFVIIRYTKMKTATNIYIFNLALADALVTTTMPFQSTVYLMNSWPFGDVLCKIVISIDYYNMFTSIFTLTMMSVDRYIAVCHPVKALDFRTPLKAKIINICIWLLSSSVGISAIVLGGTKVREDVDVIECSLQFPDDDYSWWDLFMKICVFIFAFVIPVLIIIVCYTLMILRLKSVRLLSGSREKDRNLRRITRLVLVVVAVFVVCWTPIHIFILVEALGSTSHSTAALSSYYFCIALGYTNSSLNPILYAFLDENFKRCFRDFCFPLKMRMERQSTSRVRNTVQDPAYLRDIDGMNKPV

[17] = target: Adrenergic receptor alpha-2 (Homo sapiens) (UniProt P08913+P18825+P18089); assay: Inhibition of adrenergic alpha 2 receptor at 10uM; type: protein assay
[18] = Inhibition of calcium-activated potassium (SK) channel at 10uM
L-type calcium channel = L-type calcium channel (Homo sapiens, UniProt O60840+Q01668+Q13698+Q13936); assay: Inhibition of L-type calcium channel at 10uM; type: protein assay
[19] = target: Histamine H1 receptor (Homo sapiens) (UniProt P35367); assay: Inhibition of histamine H1 receptor at 10uM
[20] = target: Sigma non-opioid intracellular receptor 1 (Homo sapiens) (UniProt Q99720); assay: Inhibition of sigma receptor at 10uM
Sigma non-opioid intracellular receptor 1 (Homo sapiens), sequence (Q99720 whole entry): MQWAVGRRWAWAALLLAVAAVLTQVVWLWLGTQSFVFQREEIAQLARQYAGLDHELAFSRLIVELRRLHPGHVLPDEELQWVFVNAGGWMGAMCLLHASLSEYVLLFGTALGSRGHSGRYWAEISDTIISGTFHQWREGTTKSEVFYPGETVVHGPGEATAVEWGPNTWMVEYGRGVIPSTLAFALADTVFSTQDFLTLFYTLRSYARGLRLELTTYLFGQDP

hERG versus MCH receptor = hERG versus MCH receptor (Homo sapiens, UniProt Q12809+Q969V1); assay: in vitro
[21] = target: Voltage-gated inwardly rectifying potassium channel KCNH2 (Homo sapiens, UniProt Q12809)
Cytochrome P450 3A4 = Cytochrome P450 3A4 (Homo sapiens, UniProt P08684); assay: Inhibition of CYP3A4; type: ADME
Summary of the method: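 Human hepatic microsomes; CYP3A4 activity followed as oxidation of [3H]-terfenadine. IC50 taken as the compound concentration giving competitive inhibition of this oxidation.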

O=C1COc2cc(CN3CCC(NC(=O)c4cc(=O)c5ccc(F)cc5o4)CC3)ccc2N1
IC50 [1]: 2.41 µM
IC50 [2]: 0.166 µM

O=C(NC1CCN(Cc2ccc3ccc(=O)oc3c2)CC1)c1cc(=O)c2ccc(F)cc2o1
inhibition [3]: 13%
inhibition [4]: 72%
inhibition [5]: 67%
inhibition [6]: 7%
IC50 [1]: 0.046 µM
inhibition [7]: 5%
inhibition [8]: 45%
inhibition [9]: 11%
inhibition [10]: 16%
inhibition [11]: 21%
inhibition [12]: -10%
inhibition [13]: 25%
inhibition [14]: 16%
IC50 [2]: 0.001 µM
inhibition [15]: 15%
inhibition [16]: 43%
inhibition [17]: 28%
inhibition [18]: 17%
inhibition at 10 µM (L-type calcium channel): 10%
inhibition [19]: 36%
inhibition [20]: 37%

Cn1c(=O)ccc2ccc(CN3CCC(NC(=O)c4cc(=O)c5ccc(F)cc5o4)CC3)cc21
selectivity ratio (hERG versus MCH receptor): 1030
IC50 [1]: 0.044 µM
IC50 [21]: 47.4 µM
IC50 [2]: 0.003 µM

CC(=O)Nc1ccc(CN2CCC(NC(=O)c3cc(=O)c4ccc(F)cc4o3)CC2)cc1
IC50 [1]: > 10 µM

O=C(NC1CCN(Cc2ccc3ncoc3c2)CC1)c1cc(=O)c2ccc(F)cc2o1
IC50 [1]: 0.106 µM
IC50 [2]: 0.01 µM

O=C(NC1CCN(Cc2ccc3cc[nH]c3c2)CC1)c1cc(=O)c2ccc(F)cc2o1
IC50 [1]: 0.066 µM
IC50 [2]: 0.005 µM

O=C(NC1CCN(Cc2ccc3c(c2)OCO3)CC1)c1cc(=O)c2ccc(F)cc2o1
inhibition [3]: 32%
IC50 (Cytochrome P450 3A4): 23.5 µM
inhibition [5]: 26%
inhibition [6]: 43%
inhibition [7]: -6%
inhibition [8]: 48%
inhibition [9]: 8%
inhibition [10]: 21%
inhibition [11]: 16%
inhibition [12]: 17%
inhibition [13]: 48%
inhibition [14]: 55%
inhibition [15]: 42%
inhibition [16]: 66%
inhibition [17]: 18%
inhibition at 10 µM (L-type calcium channel): 31%
inhibition [19]: 65%
inhibition [20]: 104%

CC(=O)Nc1cccc(CN2CCC(NC(=O)c3cc(=O)c4ccc(F)cc4o3)CC2)c1
IC50 [1]: 0.551 µM
IC50 [2]: 0.047 µM

CCc1nc2ccc(CN3CCC(NC(=O)c4cc(=O)c5ccc(F)cc5o4)CC3)cc2o1
selectivity ratio (hERG versus MCH receptor): 2
IC50 [1]: > 10 µM
IC50 [21]: 26.7 µM
IC50 [2]: 1.27 µM

O=C(NC1CCN(Cc2ccc3oc(=O)[nH]c3c2)CC1)c1cc(=O)c2ccc(F)cc2o1
IC50 [1]: 0.569 µM
IC50 [2]: 0.043 µM
